Experimental data pooled from the literature.
Protocols differ between the studies behind these lines.
Target: Calcium/calmodulin-dependent protein kinase type II subunit gamma (CAMK2G, Homo sapiens, UniProt Q13555)

| SMILES | assay | conditions | remaining binding |
| --- | --- | --- | --- |
| O=C(O)[C@H]1[C@H](Cn2nnc3ccccc3c2=O)CC[C@@H]1C(=O)c1ccc(OCCC2CCOCC2)cc1 | cell-free assay, competition with immobilised ligand | 1 µM | 90% |
| CN(C)c1ncc(F)c(-c2cnn3ncccc23)n1 | binding | 1 µM | 90% |
| O=C(NCC1CCOCC1)c1n[nH]cc1NC(=O)c1c(F)cccc1F | binding, competition with immobilised ligand | 1 µM | 88% |
| CO[C@H]1CC[C@H](CNc2ccc(S(=O)(=O)NC(=O)c3ccc(N4CCN(CC5=C(c6ccc(Cl)cc6)CC(C)(C)CC5)CC4)cc3Oc3cnc4[nH]ccc4c3)cc2[N+](=O)[O-])CC1 | cell-free assay, competition with immobilised ligand | 1 µM | 75% |
| c1cncc(-c2cccc(Nc3nccc(NC4CCCCC4)n3)c2)c1 | binding, competition with immobilised ligand | 10 µM | 80% |
| CCS(=O)(=O)c1cc2cc(C[C@](O)(CC(C)(C)c3ccc(F)cc3C(N)=O)C(F)(F)F)[nH]c2cn1 | cell-free assay, competition with immobilised ligand | 1 µM | 100% |
| CC1CCCN1c1nccc(-c2cnn3ncccc23)n1 (centres unmarked) | binding | 1 µM | 100% |
| O=C(N1CCS(=O)(=O)CC1)N1C[C@H](c2ccc(OC(F)(F)F)cc2)C[C@H](c2nc(C3CC3)no2)C1 | cell-free assay, competition with immobilised ligand | 1 µM | 100% |
| CNC(=O)[C@@H]1CC[C@@H](n2c(-c3ccc4cnccc4c3)nc3ccc(C(=O)NCc4cccc(C(N)=O)c4)cc32)C1 | binding, competition with immobilised ligand | 1 µM | 100% |
| CCN1CCN(Cc2ccc(C(=O)Nc3ccc(C)c(Oc4ccc5c(c4)CC(=O)N5)c3)cc2C(F)(F)F)CC1 | binding, competition with immobilised ligand | 1 µM | 97% |
| O=C(c1ccc(Nc2ncc(Cl)c(-c3cc4ccccc4s3)n2)cc1)N1CCC(N2CCCC2)CC1 | binding, competition with immobilised ligand | 1 µM | 82% |
| C[C@@H](c1ccc(-n2cnc3c(N)ncnc32)cc1)N1CCc2nn(C)c(Cc3ccccc3)c2C1=O | binding, competition with immobilised ligand | 0.1 µM | 94% |
| CN(C)c1nccc(-c2cnc3ncccn23)n1 | binding | 1 µM | 100% |
| CCCOc1ccc([C@H]2[C@H](C(=O)O)[C@@H](c3ccc4c(c3)OCO4)CN2CC(=O)Nc2c(CC)cccc2CC)cc1 | cell-free assay, competition with immobilised ligand | 1 µM | 95% |
| O=C(NCCCN1CCOCC1)c1ccc(Nc2ncc(Cl)c(-c3ccc(Cl)s3)n2)cc1 | binding, competition with immobilised ligand | 1 µM | 77% |
| CN(C)C(=O)Cn1cc(-c2nc([C@@](C)(c3ccc(-c4cnc(N)nc4)cc3)C3CC3)no2)cn1 | cell-free assay, competition with immobilised ligand | 1 µM | 100% |
| c1cnn2ncc(-c3ccnc(N4CCC45COC5)n3)c2c1 | binding | 1 µM | 91% |
| Cc1cnc(Nc2ccc(C(=O)N3CCC(N4CCCC4)CC3)cc2)nc1-c1cc2ccccc2s1 | binding, competition with immobilised ligand | 1 µM | 74% |
| CN(CCCC(F)(F)F)c1nccc(-c2cnn3ncccc23)n1 | binding | 1 µM | 100% |
| COc1ncc2cc3ccccc3nc2c1C#N | cell-free assay, competition with immobilised ligand | 5 µM | 92% |
